Laboratory results reported in ChEMBL document CHEMBL1137689, “Amines and oximes derived from deoxybenzoins as Helicobacter pylori urease inhibitors” (Eur J Med Chem, 2009).
The source made the active and inactive calls. The calls are words filed in the database; no cut-off is given here.

How the values were obtained:
[1] = target: Urease subunit alpha/Urease subunit beta (Helicobacter pylori (strain ATCC 700392 / 26695) (Campylobacterpylori)) (UniProt P69996+P14916); assay: Inhibition of Helicobacter pylori ATCC 43504 urease assessed as ammonia production at 400 ug/mL by indophenol method
How it was run: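 Crude urease prepared from H. pylori ATCC 43504 grown 24 h at 37 °C in brucella broth with 10% heat-inactivated horse serum, microaerobic (5% O2, 10% CO2, 85% N2). Cells washed in PBS pH 7.4, stored -80 °C; urease in equal-volume glycerol kept at 4 °C. Enzyme (4U) preincubated with compound 3 h at room temperature; ammonia production read by indophenol method; percent inhibition.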

[2] = target: Urease subunit alpha/Urease subunit beta (Helicobacter pylori (strain ATCC 700392 / 26695) (Campylobacterpylori), UniProt P69996); assay: Inhibition of Helicobacter pylori ATCC 43504 urease assessed as ammonia production by indophenol method
How it was run: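 Crude urease from H. pylori cells, grown 24 h at 37 °C microaerobically (5% O2, 10% CO2, 85% N2) in brucella broth with 10% heat-inactivated horse serum. Cells were washed in PBS pH 7.4 and stored at -80 °C; the extract was kept 1:1 in glycerol at 4 °C. Enzyme (4U) was preincubated with compound 3 h at room temperature. Percent inhibition was screened at 400 µg/mL; IC50 also determined.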

Urease subunit alpha/Urease subunit beta (Helicobacter pylori (strain ATCC 700392 / 26695) (Campylobacterpylori)), sequence (P14916 whole entry, looked up): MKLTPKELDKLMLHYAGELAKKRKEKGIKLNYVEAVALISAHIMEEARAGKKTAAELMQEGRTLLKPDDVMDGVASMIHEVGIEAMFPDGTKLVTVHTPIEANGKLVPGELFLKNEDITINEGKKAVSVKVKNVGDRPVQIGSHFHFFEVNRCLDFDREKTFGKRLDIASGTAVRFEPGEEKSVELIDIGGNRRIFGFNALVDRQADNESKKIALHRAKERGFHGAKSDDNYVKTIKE
Urease subunit alpha/Urease subunit beta (Helicobacter pylori (strain ATCC 700392 / 26695) (Campylobacterpylori)), sequence (P69996 whole entry, looked up): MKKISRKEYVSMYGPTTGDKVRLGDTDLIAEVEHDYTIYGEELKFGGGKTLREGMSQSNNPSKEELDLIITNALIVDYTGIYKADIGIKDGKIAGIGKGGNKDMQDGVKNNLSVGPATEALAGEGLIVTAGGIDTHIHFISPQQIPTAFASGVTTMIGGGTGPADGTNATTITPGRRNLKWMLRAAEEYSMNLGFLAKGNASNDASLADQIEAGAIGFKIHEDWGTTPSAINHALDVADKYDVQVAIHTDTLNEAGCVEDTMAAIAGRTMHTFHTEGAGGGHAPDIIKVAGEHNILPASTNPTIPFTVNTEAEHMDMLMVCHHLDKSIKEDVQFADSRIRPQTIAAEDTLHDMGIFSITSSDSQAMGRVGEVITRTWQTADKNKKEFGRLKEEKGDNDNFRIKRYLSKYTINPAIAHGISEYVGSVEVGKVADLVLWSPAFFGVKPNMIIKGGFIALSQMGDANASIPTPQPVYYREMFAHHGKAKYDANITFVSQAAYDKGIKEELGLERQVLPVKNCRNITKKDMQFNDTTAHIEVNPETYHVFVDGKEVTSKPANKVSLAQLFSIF
Urease subunit alpha/Urease subunit beta, sequence (P69996 whole entry): as the sequence (P69996 whole entry, looked up) above
Urease subunit alpha/Urease subunit beta, sequence (P14916 whole entry, further chain): as the sequence (P14916 whole entry, looked up) above

SMILES | inhibition [1] | IC50 [2] [µM]
O/N=C(\Cc1ccc(O)cc1)c1ccc(O)c(O)c1 | 62% | 
O=C(Cc1ccc([N+](=O)[O-])cc1)c1ccc(O)cc1O | inactive | 
COc1c(O)cc(O)c(/C(Cc2ccc(O)cc2)=N/O)c1O | 38% | 
O=[N+]([O-])c1ccc(C/C(=N/O)c2ccc(O)cc2O)cc1 | inactive | 
COc1cc(O)c(C(N)Cc2ccc(OO)cc2)c(OC)c1 (stereo unspecified) | inactive | 
O=C(Cc1ccc(F)cc1)c1ccc(O)cc1O | 16% | 
COc1cc(O)c(C(=O)Cc2ccc(OO)cc2)c(OC)c1 | inactive | 
O/N=C(\Cc1ccc(F)cc1)c1ccc(O)c(O)c1O | 55% | 
CC(=O)NO [ACETOHYDROXAMIC ACID] |  | 11
COc1ccc(C/C(=N/O)c2ccc(OC)c(OC)c2OC)cc1 | inactive | 
O/N=C(/Cc1ccc(O)cc1)c1ccc(O)c(O)c1O | 73% | 
O/N=C(\Cc1ccc(O)cc1)c1c(O)cc(O)cc1O | 13% | 
COc1ccc(CC(=N)c2ccc(OC)c(OC)c2OC)cc1 | 11% | 
NC(Cc1ccc(F)cc1)c1ccc(O)c(O)c1O (stereo unspecified) | 80% | 
NC(Cc1ccc(F)cc1)c1ccc(O)cc1O (stereo unspecified) | 48% | 
NC(Cc1ccc(O)cc1)c1ccc(O)c(O)c1O (stereo unspecified) | 97.3% | 47
O/N=C(/Cc1ccc(F)cc1)c1ccc(O)cc1O | 23% | 
COc1ccc(C/C(=N\O)c2ccc(O)cc2O)cc1 | 36% | 
COc1cc(O)c(/C(Cc2ccc(OO)cc2)=N/O)c(OC)c1 | 15% | 
COc1ccc(CC(N)c2ccc(O)cc2O)cc1 (stereo unspecified) | 73% | 
NC(Cc1ccc([N+](=O)[O-])cc1)c1ccc(O)cc1O (stereo unspecified) | inactive | 
COc1ccc(CC(=O)c2ccc(OC)c(OC)c2OC)cc1 | inactive | 
O=C(Cc1ccc(O)cc1)c1c(O)cc(O)cc1O | inactive | 
NC(Cc1ccc(O)cc1)c1c(O)cc(O)cc1O (stereo unspecified) | 28% | 
O=C(Cc1ccc(F)cc1)c1ccc(O)c(O)c1O | 44% | 
